Measurements taken from ChEMBL document CHEMBL1127554, “Design, synthesis, and study of 9-substituted ellipticine and 2-methylellipticinium analogues as potential CNS-selective antitumor agents” (1994).

Columns and labels:
[1] = GI50 was measured in vitro as the ratio of the mean activity for all non-CNS tumor cell lines over the mean activity of the CNS tumor subpanel (eight cell lines); format: functional
In short: (§1)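 Ratio of the mean activity (μM) over all non-CNS tumour cell lines (ca. 40-50 lines) to the mean activity (μM) of the CNS subpanel (eight lines). Activity was taken from PG vs log concentration curves: GI50 at PG +50%, TGI at PG 0%.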

Tumor Cell line [2] = assay: TGI was given in vitro as 0% percent growth (PG), measured as concentration of compound required to inhibit disease oriented human tumor cell line panels; Value ranges from 2.95-54.95; format: functional
In short: (§2)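 Human tumour cell line panel; percent growth plotted against log drug concentration to give dose-response curves. GI50 is the concentration giving PG +50%, and TGI the concentration giving PG 0%. Values are mean inhibitory concentrations over the entire panel. PG values at either limit (> or <) are included in the mean.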

[3] = LC50 was measured in vitro as the ratio of the mean activity for all non-CNS tumor cell lines over the mean activity of the CNS tumor subpanel (eight cell lines); format: functional
In short: (§3)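 Same PG dose-response panel. LC50 (μM) is averaged separately over the non-CNS lines (ca. 40-50 lines) and the CNS subpanel (eight lines). The ratio is the non-CNS mean divided by the CNS mean.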

[4] = TGI was measured in vitro as the ratio of the mean activity for all non-CNS tumor cell lines over the mean activity of the CNS tumor subpanel (eight cell lines); format: functional; in short: as §1
Tumor Cell line [5] = assay: GI50 was given in vitro as +50% percent growth (PG), measured as concentration of compound required to inhibit disease oriented human tumor cell line panels; Value ranges from 1.58-11.22; format: functional; in short: as §2
Tumor Cell line [6] = assay: LC50 was given in vitro as -50% percent growth (PG), measured as concentration of compound required to inhibit disease oriented human tumor cell line panels; Value ranges from 5.50->100; format: functional; settings: read-out: LC50 (the source's name)
In short: (§4)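 Human tumor cell line panel tested in vitro. Percent growth (PG) plotted against log drug concentration to give dose-response curves. LC50 is the concentration where PG equals -50%; GI50 and TGI are taken at +50% and 0%. Values are means across the full panel, with values beyond the tested limits (> or <) included in the mean.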

Tumor Cell line [7] = assay: TGI was given In vitro as 0% percent growth (PG), measured as concentration of compound required to inhibit disease oriented human tumor cell line panels; Value ranges from 0.65->100; format: functional
Tumor Cell line [8] = assay: GI50 was given In vitro as +50% percent growth (PG), measured as concentration of compound required to inhibit disease oriented human tumor cell line panels; Value ranges from 0.19->100; format: functional
Tumor Cell line [9] = assay: LC50 was given In vitro as -50% percent growth (PG), measured as concentration of compound required to inhibit disease oriented human tumor cell line panels; Value ranges from 5.6->100; format: functional; settings: read-out: LC50 (the source's name)
Tumor Cell line [10] = assay: TGI was measured In vitro as the ratio of the mean activity for all non-CNS tumor cell lines over the mean activity of the CNS tumor subpanel (eight cell lines); format: functional, Homo sapiens; in short: as §1
Tumor Cell line [11] = assay: GI50 was measured In vitro as the ratio of the mean activity for all non-CNS tumor cell lines over the mean activity of the CNS tumor subpanel (eight cell lines); format: functional, Homo sapiens; in short: as §1
Tumor Cell line [12] = assay: LC50 was given In vitro as -50% percent growth (PG), measured as concentration of compound required to inhibit disease oriented human tumor cell line panels; Value ranges from 1.20->100; format: functional; settings: read-out: LC50 (the source's name)
Tumor Cell line [13] = assay: TGI was given In vitro as 0% percent growth (PG), measured as concentration of compound required to inhibit disease oriented human tumor cell line panels; Value ranges from 0.30->100; format: functional
Tumor Cell line [14] = assay: GI50 was given In vitro as +50% percent growth (PG), measured as concentration of compound required to inhibit disease oriented human tumor cell line panels; Value ranges from 0.02->100; format: functional; in short: as §2
Tumor Cell line [15] = assay: GI50 was given In vitro as +50% percent growth (PG), measured as concentration of compound required to inhibit disease oriented human tumor cell line panels; Value ranges from 0.32-2; format: functional; in short: as §2
Tumor Cell line [16] = assay: LC50 was given In vitro as -50% percent growth (PG), measured as concentration of compound required to inhibit disease oriented human tumor cell line panels; Value ranges from 5.25->100; format: functional; settings: read-out: LC50 (the source's name); in short: as §4
Tumor Cell line [17] = assay: LC50 was given In vitro as -50% percent growth (PG), measured as concentration of compound required to inhibit disease oriented human tumor cell line panels; format: functional; settings: read-out: LC50 (the source's name); in short: as §4
Tumor Cell line [18] = assay: TGI was given In vitro as 0% percent growth (PG), measured as concentration of compound required to inhibit disease oriented human tumor cell line panels; format: functional; in short: as §2
Tumor Cell line [19] = assay: GI50 was given In vitro as +50% percent growth (PG), measured as concentration of compound required to inhibit disease oriented human tumor cell line panels; format: functional; in short: as §2
Tumor Cell line [20] = assay: GI50 was given In vitro as +50% percent growth (PG), measured as concentration of compound required to inhibit disease oriented human tumor cell line panels;Value ranges from 0.06->100; format: functional
Tumor Cell line [21] = assay: TGI was given In vitro as 0% percent growth (PG), measured as concentration of compound required to inhibit disease oriented human tumor cell line panels; Value ranges from 0.06->100; format: functional
Tumor Cell line [22] = assay: LC50 was measured In vitro as the ratio of the mean activity for all non-CNS tumor cell lines over the mean activity of the CNS tumor subpanel (eight cell lines); format: functional, Homo sapiens; in short: as §3
Tumor Cell line [23] = assay: LC50 was given In vitro as -50% percent growth (PG), measured as concentration of compound required to inhibit disease oriented human tumor cell line panels; Value ranges from 22.91->55; format: functional; settings: read-out: LC50 (the source's name); in short: as §4
Tumor Cell line [24] = assay: GI50 was given In vitro as +50% percent growth (PG), measured as concentration of compound required to inhibit disease oriented human tumor cell line panels; Value ranges from 0.51-12.88; format: functional; in short: as §2
Tumor Cell line [25] = assay: LC50 was given In vitro as -50% percent growth (PG), measured as concentration of compound required to inhibit disease oriented human tumor cell line panels; Value ranges from 12.30->100; format: functional; settings: read-out: LC50 (the source's name); in short: as §4
Tumor Cell line [26] = assay: GI50 was given In vitro as +50% percent growth (PG), measured as concentration of compound required to inhibit disease oriented human tumor cell line panels; Value ranges from 0.62-2.95; format: functional; in short: as §2

Cc1c2ccncc2c(C)c2c1[nH]c1ccc(OC(C)(C)C)cc12
GI50 ratio [1]: 1.1
TGI (Tumor Cell line [2]): 7.24 µM
LC50 ratio [3]: 0.98 µM
TGI ratio [4]: 1.17
GI50 (Tumor Cell line [5]): 2.57 µM
CC50 (Tumor Cell line [6]): > 32.4 µM

CC(=O)[O-].CCOc1ccc2[nH]c3c(C)c4cc[n+](C)cc4c(C)c3c2c1
TGI (Tumor Cell line [7]): > 19.5 µM
GI50 (Tumor Cell line [8]): > 2.34 µM
CC50 (Tumor Cell line [9]): > 74.1 µM
TGI ratio (Tumor Cell line [10]): 7.08
GI50 ratio (Tumor Cell line [11]): 5.92

CC(=O)[O-].COc1ccc2[nH]c3c(C)c4cc[n+](C)cc4c(C)c3c2c1
CC50 (Tumor Cell line [12]): > 49 µM
TGI ratio (Tumor Cell line [10]): 33.9
TGI (Tumor Cell line [13]): > 14.8 µM
GI50 (Tumor Cell line [14]): > 1.86 µM
GI50 ratio (Tumor Cell line [11]): 16.7

Cc1c2ccncc2c(C)c2c1[nH]c1ccc(OC(C)C)cc12
GI50 (Tumor Cell line [15]): 1.32 µM
TGI ratio (Tumor Cell line [10]): 0.9
CC50 (Tumor Cell line [16]): > 6.61 µM
GI50 ratio (Tumor Cell line [11]): 0.78

CC(=O)[O-].Cc1c2cc[n+](C)cc2c(C)c2c1[nH]c1ccc(OC(C)(C)C)cc12
CC50 (Tumor Cell line [17]): > 100 µM
TGI (Tumor Cell line [18]): > 100 µM
GI50 (Tumor Cell line [19]): > 100 µM
TGI ratio (Tumor Cell line [10]): 1
GI50 ratio (Tumor Cell line [11]): 1

CC(=O)[O-].Cc1c2cc[n+](C)cc2c(C)c2c1[nH]c1ccc(O)cc12 [ELLIPTINIUM ACETATE]
CC50 (Tumor Cell line [17]): > 100 µM
TGI ratio (Tumor Cell line [10]): 9.34
GI50 ratio (Tumor Cell line [11]): 6.28

Cc1c2cc[n+](C)cc2c(C)c2c1[nH]c1ccc(OC(C)C)cc12.[I-]
GI50 (Tumor Cell line [20]): > 1.62 µM
TGI ratio (Tumor Cell line [10]): 6.49
TGI (Tumor Cell line [21]): > 13.2 µM
CC50 (Tumor Cell line [16]): > 58.9 µM
GI50 ratio (Tumor Cell line [11]): 8.35

Cc1c2cc[n+](C)cc2c(C)c2c1[nH]c1ccc(O)c(OCC(F)(F)F)c12.[I-]
LC50 ratio (Tumor Cell line [22]): 1.35
CC50 (Tumor Cell line [23]): > 50.1 µM
GI50 (Tumor Cell line [24]): 2.24 µM
TGI ratio (Tumor Cell line [10]): 3.89
GI50 ratio (Tumor Cell line [11]): 5.65

Cc1c2cc[n+](C)cc2c(C)c2c1[nH]c1ccc(OCC(F)(F)F)cc12.[I-]
TGI ratio (Tumor Cell line [10]): 9.11
CC50 (Tumor Cell line [25]): > 79.4 µM
GI50 (Tumor Cell line [26]): 1.58 µM
GI50 ratio (Tumor Cell line [11]): 6.26
